# Paper PMC5766324 (Pain, 2015)
# Where a SMILES comes first, the peptide text is derived from it. The star is where a group is joined. Myristoyl = CCCCCCCCCCCCCC(=O)*
# Experiments:
# Rotarod performance test = assay type: in vivo, rat; conditions: 20 μg/5 μL i.t.; cutoff 180 seconds; n = 5 to 6
# [1] = cited from earlier work
# [2] = biological target: N-type voltage-gated calcium channel (CaV2.2) (rat (endogenous in spinal cord)) (UniProt Q02294); experiment: pull-down
# [3] = system: Ca2+ currents in sensory neurons; conditions: cited from earlier work
# CRMP2 phosphorylation = experiment: Western blot of phospho-CRMP2 in peptide-treated DRG; assay type: cell-based, rat; conditions: 20 μM peptide, 2 hours, n = 3–6 wells
# CRMP2 = CRMP2 (Homo sapiens, UniProt Q16555); experiment: CRMP2 oligomerization, glutaraldehyde cross-linking and silver-stained SDS-PAGE; assay type: biochemical; conditions: 20 μM peptide, 1 mM glutaraldehyde; n = 3
# Method in brief: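 Bacterially expressed recombinant CRMP2, purified by affinity, anion-exchange and size-exclusion chromatography. About 4.6 μM CRMP2 was preincubated in 100 mM HEPES pH 7.3, 50 mM NaCl, with or without 20 μM peptide, for 15 min at room temperature. Glutaraldehyde (0.1, 1 or 10 mM) was added for 30 min. The reaction was stopped with loading dye and heat, and oligomers were resolved by SDS-PAGE with silver staining.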
# CaV2.2 = experiment: Immunocytochemistry, confocal colocalization of CaV2.2 and CRMP2 in DRG; assay type: cell-based, rat; conditions: 20 μM peptide
# Method in brief: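 DRG cultures were grown on poly-D-lysine coverslips in DMEM/F12 with 10% FBS, 5-FDU and uridine at 37°C, 5% CO2. Cells were exposed to vehicle or 20 μM peptide for 5 min, 20 min, 2 h or 48 h, then fixed (4% paraformaldehyde/4% sucrose, 20 min), permeabilized (0.1% Triton X-100) and blocked (3% BSA). Anti-CaV2.2 and anti-CRMP2 were applied overnight at 4°C. Confocal images were background-subtracted, and Pearson and Manders coefficients were computed from raw data.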
# [4] = system: Ca2+ currents in sensory neurons; experiment: Whole-cell voltage clamp, Ca2+ currents in sensory neurons; assay type: cell-based, rat
# [5] = system: small-diameter DRG neurons; experiment: Current clamp, excitability of small-diameter DRG neurons; assay type: cell-based, rat; conditions: step of depolarizing current; n = 4 to 6 cells; P < 0.001
# Method in brief: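 Whole-cell current clamp of acutely dissociated small-diameter DRG neurons at ~23°C. Pipette solution (mM): 140 KCl, 10 NaCl, 1 MgCl2, 1 EGTA, 10 HEPES pH 7.2, 1 ATP-Mg. Cells were held at resting potential (−40 to −62 mV). A 1-s depolarizing current step was set to evoke 6–10 APs under control, and APs were counted before and after adding peptide to the bath. Signals were filtered at 5 kHz and […].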
# [6] = Carrageenan-induced thermal hypersensitivity; assay type: in vivo, rat; conditions: 20 μg/5 μL i.t., 3 hours after carrageenan; tat-CBD3 at 90, 120, 210, 240, 300 minutes; myr-tat-CBD3 at 15, 60, 90, 120, 180 minutes; n = 5–6
# [7] = Paw incision model of postoperative pain; assay type: in vivo, rat
# Method in brief: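 Male Sprague-Dawley rats received a plantar incision of the left hind paw under isoflurane. After 24 h of recovery, peptide or vehicle was given spinally. Thermal withdrawal latency (lift or lick; 30-s cutoff) and tactile withdrawal thresholds were measured every 15 min for the first hour, then every 30 min for 4 h.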
# [8] = system: Na+ currents, catecholamine A differentiated cell line; conditions: chronic application, 20 μM overnight; n = 5 to 8 cells
# [9] = i.c.v. dosing; previous studies; cited from earlier work
# Chain of N-type voltage-gated calcium channel (CaV2.2) (rat (endogenous in spinal cord)) (Q02294 whole entry): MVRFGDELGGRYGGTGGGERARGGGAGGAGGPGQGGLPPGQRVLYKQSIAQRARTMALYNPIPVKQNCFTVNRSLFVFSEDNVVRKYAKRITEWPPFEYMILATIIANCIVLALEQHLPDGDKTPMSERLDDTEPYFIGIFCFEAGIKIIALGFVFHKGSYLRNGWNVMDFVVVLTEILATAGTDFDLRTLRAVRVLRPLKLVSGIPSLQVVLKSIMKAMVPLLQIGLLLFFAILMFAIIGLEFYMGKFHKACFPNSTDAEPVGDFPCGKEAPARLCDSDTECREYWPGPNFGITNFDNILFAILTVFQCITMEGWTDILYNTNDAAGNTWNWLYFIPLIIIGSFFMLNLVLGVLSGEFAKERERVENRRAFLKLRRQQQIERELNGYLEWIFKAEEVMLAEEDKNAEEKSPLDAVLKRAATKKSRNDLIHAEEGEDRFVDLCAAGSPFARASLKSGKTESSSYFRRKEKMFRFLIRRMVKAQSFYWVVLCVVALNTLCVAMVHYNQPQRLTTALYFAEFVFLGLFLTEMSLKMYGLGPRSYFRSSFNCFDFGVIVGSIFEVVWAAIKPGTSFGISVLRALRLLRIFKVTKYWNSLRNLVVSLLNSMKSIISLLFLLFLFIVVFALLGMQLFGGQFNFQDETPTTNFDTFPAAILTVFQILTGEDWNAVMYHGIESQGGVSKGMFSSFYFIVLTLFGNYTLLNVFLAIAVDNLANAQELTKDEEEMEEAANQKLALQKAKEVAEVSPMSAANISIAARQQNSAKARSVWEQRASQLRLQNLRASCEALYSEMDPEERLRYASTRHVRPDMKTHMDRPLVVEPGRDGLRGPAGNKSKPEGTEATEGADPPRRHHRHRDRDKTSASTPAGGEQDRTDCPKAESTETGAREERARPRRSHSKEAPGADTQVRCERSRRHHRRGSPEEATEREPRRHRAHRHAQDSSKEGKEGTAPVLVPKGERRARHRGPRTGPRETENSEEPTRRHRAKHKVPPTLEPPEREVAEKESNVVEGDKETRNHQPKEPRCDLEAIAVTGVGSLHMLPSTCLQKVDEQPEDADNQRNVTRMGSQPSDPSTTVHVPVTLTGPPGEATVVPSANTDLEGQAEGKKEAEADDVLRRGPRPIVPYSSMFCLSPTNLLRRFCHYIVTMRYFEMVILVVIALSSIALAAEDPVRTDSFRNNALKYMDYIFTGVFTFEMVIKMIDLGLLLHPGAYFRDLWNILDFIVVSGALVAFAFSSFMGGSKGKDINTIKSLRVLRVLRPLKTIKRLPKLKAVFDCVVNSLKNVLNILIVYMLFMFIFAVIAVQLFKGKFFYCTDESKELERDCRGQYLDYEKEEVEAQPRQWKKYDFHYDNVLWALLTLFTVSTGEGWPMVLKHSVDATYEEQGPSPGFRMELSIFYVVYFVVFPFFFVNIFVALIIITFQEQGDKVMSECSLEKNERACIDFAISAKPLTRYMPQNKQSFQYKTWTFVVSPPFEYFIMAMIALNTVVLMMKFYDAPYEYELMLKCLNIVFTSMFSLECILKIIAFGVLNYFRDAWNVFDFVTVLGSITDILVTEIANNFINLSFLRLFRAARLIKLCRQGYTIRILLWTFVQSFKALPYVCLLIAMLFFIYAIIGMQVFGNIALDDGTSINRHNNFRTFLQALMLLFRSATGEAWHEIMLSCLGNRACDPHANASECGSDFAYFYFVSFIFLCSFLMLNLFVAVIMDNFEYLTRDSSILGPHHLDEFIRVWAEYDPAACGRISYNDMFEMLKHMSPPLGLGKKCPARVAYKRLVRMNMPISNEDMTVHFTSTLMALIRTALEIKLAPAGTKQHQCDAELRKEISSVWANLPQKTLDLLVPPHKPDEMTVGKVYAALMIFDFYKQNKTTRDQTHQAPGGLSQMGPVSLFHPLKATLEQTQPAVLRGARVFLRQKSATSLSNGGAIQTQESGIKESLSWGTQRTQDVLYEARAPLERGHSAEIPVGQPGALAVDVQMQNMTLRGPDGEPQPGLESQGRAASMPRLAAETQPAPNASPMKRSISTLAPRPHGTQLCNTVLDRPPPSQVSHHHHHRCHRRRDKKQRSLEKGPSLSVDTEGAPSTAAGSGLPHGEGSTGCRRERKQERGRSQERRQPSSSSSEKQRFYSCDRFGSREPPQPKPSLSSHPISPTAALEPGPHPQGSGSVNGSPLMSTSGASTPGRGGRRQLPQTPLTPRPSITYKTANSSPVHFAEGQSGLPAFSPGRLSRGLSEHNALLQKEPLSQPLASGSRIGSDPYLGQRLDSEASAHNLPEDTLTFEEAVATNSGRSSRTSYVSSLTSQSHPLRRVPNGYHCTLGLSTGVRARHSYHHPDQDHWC
compound,measurement,setting,value
CC(C)C[C@H](NC(=O)CNC(=O)[C@H](CCCNC(=N)N)NC(=O)[C@@H]1CCCN1C(=O)[C@@H](NC(=O)CNC(=O)[C@H](CCCNC(=N)N)NC(=O)[C@H](CC(C)C)NC(=O)[C@H](CCC(=O)O)NC(=O)[C@H](C)NC(=O)[C@H](CC(C)C)NC(=O)[C@H](CCCNC(=N)N)NC(=O)[C@H](CO)NC(=O)[C@H](CCCNC(=N)N)NC(=O)[C@H](C)NC(=O)[C@H](CCCNC(=N)N)NC(=O)[C@H](CCCNC(=N)N)NC(=O)[C@H](CCCNC(=N)N)NC(=O)[C@H](CCC(N)=O)NC(=O)[C@H](CCCNC(=N)N)NC(=O)[C@H](CCCNC(=N)N)NC(=O)[C@H](CCCCN)NC(=O)[C@H](CCCCN)NC(=O)[C@H](CCCNC(=N)N)NC(=O)CNC(=O)[C@@H](N)Cc1ccc(O)cc1)C(C)C)C(=O)O [tat-CBD3] (H-YGRKKRRQRRRARSRLAELRGVPRGL-OH),average time on rotarod over the course of 300 minutes,Rotarod performance test,180 ± 0 s
ω-conotoxin MVIIA,duration of reduced thermal hypersensitivity and mechanical allodynia,[1]; in vivo,2 to 4 h
same,time of maximal effect,[1]; in vivo,2 h
myr-tat-CBD3 (peptide),percent inhibition of CaV2.2-CRMP2 binding at 10 μM,[2],> 81%
NCC1(CC(=O)O)CCCCC1 [gabapentin],block of CaV2.2 currents after acute treatments,[3],ineffective in blocking currents
same,"peak effect, reversal of hypersensitivity","[1]; intrathecal, von Frey on incised paw, 60 minutes after injection",~ 19%
CCCCCCCCCCCCCC(=O)NCC(=O)N[C@@H](Cc1ccc(O)cc1)C(=O)NCC(=O)N[C@@H](CCCNC(=N)N)C(=O)N[C@@H](CCCCN)C(=O)N[C@@H](CCCCN)C(=O)N[C@@H](CCCNC(=N)N)C(=O)N[C@@H](CCCNC(=N)N)C(=O)N[C@@H](CCC(N)=O)C(=O)N[C@@H](CCCNC(=N)N)C(=O)N[C@@H](CCCNC(=N)N)C(=O)N[C@@H](CCCNC(=N)N)C(=O)N[C@@H](C)C(=O)N[C@@H](CCCNC(=N)N)C(=O)N[C@@H](CO)C(=O)N[C@@H](CCCNC(=N)N)C(=O)N[C@@H](CC(C)C)C(=O)N[C@@H](C)C(=O)N[C@@H](CCC(=O)O)C(=O)N[C@@H](CC(C)C)C(=O)N[C@@H](CCCNC(=N)N)C(=O)NCC(=O)N[C@H](C(=O)N1CCC[C@H]1C(=O)N[C@@H](CCCNC(=N)N)C(=O)NCC(=O)N[C@@H](CC(C)C)C(=O)O)C(C)C [myr-tat-CBD3] (Myristoyl-GYGRKKRRQRRRARSRLAELRGVPRGL-OH; C-terminus assumed),"expression of phosphorylated CRMP2 at sites 522, 509/514, 555",CRMP2 phosphorylation,no changes
same,extent of CRMP2 dimer or tetramer,CRMP2,does not alter
same,"Manders overlap coefficient (MOC), CaV2.2 with CRMP2",CaV2.2,0.65
same,"Pearson correlation coefficient (PCC), CaV2.2 with CRMP2",CaV2.2,0.60
same,"effect on Ca2+ currents, acute application","[4]; acute application (5–30 minutes), data not shown",unable to inhibit currents
same,inhibition of Ca2+ currents,"[4]; chronic application (~24 hours), 20 μM overnight, n = 14 to 16 cells",~ 40%
same,activation of Ca2+ currents,"[4]; chronic application, 20 μM, Boltzmann fits",no changes
same,number of action potentials (APs),[5],significantly decreased
same,carrageenan-induced thermal hypersensitivity vs vehicle,[6],significantly attenuated
same,time for which maintenance of thermal and tactile hypersensitivity was blocked,"[7]; 20 μg/5 μL i.t., 24 hours after incision, n = 5",at least 4 hours
same,withdrawal threshold (tactile),"[7]; at 5 hours after i.t. injection, 20 μg/5 μL",~ 11 g
same,duration of reversal of thermal hypersensitivity,[7]; spinal administration after surgery,~ 4 hours
same,effect on Na+ currents,[8],did not affect
CN1CC[C@]23c4c5ccc(O)c4O[C@H]2[C@@H](O)C=C[C@H]3[C@H]1C5 [morphine],conditioned place preference,[9],positive condition place preference
